Measurements as given in ChEMBL document CHEMBL4038343, “Dual MET and SMO Negative Modulators Overcome Resistance to EGFR Inhibitors in Human Nonsmall Cell Lung Cancer” (J Med Chem, 2017).
Activity calls are given as the source filed them. The rule behind the calls is not given here.

Experiments:
Protein smoothened [1] = target: Protein smoothened (Homo sapiens, UniProt Q99835, V404M); assay: Displacement of [3H]-cyclopamine from SMO V404M mutant in gefitinib resistant human HCC827 cells by scintillation counting
Chain of Protein smoothened (Homo sapiens, UniProt Q99835, V404M) (Q99835 28-787 V404M limits assumed): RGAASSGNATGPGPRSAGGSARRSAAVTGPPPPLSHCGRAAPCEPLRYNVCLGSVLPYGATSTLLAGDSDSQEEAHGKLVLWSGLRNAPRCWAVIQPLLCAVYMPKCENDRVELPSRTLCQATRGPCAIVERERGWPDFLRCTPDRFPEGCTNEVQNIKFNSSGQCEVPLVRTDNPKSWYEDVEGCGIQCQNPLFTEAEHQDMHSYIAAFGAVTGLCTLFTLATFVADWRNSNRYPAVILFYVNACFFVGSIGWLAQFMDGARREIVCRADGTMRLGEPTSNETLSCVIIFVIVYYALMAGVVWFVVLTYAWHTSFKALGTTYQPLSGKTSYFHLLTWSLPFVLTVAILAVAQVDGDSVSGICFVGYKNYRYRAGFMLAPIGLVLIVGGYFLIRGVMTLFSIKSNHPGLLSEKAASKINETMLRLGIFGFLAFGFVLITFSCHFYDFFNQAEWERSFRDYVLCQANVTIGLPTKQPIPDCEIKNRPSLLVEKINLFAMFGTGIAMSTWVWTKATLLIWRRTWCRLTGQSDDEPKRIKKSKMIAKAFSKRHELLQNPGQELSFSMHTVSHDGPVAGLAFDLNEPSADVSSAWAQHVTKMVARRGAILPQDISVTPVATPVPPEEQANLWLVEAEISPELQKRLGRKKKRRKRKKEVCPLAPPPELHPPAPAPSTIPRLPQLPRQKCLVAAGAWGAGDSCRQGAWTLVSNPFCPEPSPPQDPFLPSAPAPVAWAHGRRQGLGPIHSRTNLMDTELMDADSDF

[2] = system: Protein smoothened (Homo sapiens), Q99835 [V404M]; assay: Inhibition of SMO V404M mutant in gefitinib resistant human HCC827 cells assessed as decrease in GLI1 activity at 2 uM by GLI1 luciferase reporter assay relative to control
Chain of Protein smoothened (Homo sapiens), Q99835 [V404M] (Q99835 whole entry V404M): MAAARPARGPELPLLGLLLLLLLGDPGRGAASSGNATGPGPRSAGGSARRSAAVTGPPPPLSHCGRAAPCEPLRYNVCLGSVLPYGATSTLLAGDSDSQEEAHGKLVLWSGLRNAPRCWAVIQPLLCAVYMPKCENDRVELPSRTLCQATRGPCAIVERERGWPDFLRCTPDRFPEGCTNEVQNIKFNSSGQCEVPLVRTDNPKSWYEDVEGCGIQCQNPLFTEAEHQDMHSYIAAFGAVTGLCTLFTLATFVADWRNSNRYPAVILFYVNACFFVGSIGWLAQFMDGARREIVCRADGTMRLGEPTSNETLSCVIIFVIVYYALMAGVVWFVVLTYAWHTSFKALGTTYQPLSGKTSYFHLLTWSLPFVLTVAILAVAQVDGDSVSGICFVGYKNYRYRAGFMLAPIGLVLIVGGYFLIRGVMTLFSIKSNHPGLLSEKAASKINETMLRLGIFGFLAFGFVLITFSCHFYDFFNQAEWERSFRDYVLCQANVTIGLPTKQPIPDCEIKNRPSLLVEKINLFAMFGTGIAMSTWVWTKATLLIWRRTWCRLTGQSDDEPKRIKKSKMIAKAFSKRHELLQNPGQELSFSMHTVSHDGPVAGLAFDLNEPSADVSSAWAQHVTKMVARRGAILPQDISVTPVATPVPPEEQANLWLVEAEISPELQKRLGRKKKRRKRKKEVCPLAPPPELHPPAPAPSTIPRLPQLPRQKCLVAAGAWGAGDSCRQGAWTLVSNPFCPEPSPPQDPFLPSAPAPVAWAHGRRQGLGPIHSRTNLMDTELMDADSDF
In short: (§1)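 HCC827-GR cells seeded serum-free, cotransfected at 50% confluence with GLI1-firefly luciferase reporter plus pRL-TK Renilla (Lipofectamine 2000, triplicate); after 8 h medium switched to compound, with or without 100 nM SAG; about 48 h post-transfection dual-luciferase read; firefly normalized to Renilla as fold over control; three independent experiments.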

[3] = system: Protein smoothened (Homo sapiens), Q99835 [V404M]; assay: Inhibition of SMO V404M mutant in gefitinib resistant human HCC827 cells assessed as decrease in GLI1 activity at 60 uM by GLI1 luciferase reporter assay relative to control; in short: as §1
[4] = system: Protein smoothened (Homo sapiens), Q99835 [V404M]; assay: Inhibition of SMO V404M mutant in gefitinib resistant human HCC827 cells assessed as decrease in GLI1 activity at 2 to 60 uM in presence of SMO agonist SAG by GLI1 luciferase reporter assay; in short: as §1
[5] = system: Protein smoothened (Homo sapiens), Q99835 [V404M]; assay: Inhibition of SMO V404M mutant in gefitinib resistant human HCC827 cells assessed as decrease in GLI1 activity by GLI1 luciferase reporter assay; in short: as §1
[6] = system: Protein smoothened (Homo sapiens), Q99835 [V404M]; assay: Displacement of [3H]-cyclopamine from SMO V404M mutant in gefitinib resistant human HCC827 cells at 10 uM by scintillation counting
Protein smoothened [7] = target: Protein smoothened (Homo sapiens, UniProt Q99835); assay: Displacement of [3H]-cyclopamine from human wild-type SMO receptor expressed in HEK293T cell membranes by liquid scintillation spectrometry; parameters: species or system HEK-293T
Chain of Protein smoothened (Homo sapiens, UniProt Q99835) (Q99835 whole entry): as the sequence (Q99835 whole entry V404M) above, with M404V counted along it

HCC827 [8] = assay: Antiproliferative activity against gefitinib resistant EGFR-mutated human HCC827 cells after 72 hrs by MTT assay; assay type: functional, cell-based; settings: for IC50: HCC827, 72 h
HCC827 [9] = assay: Induction of apoptosis in gefitinib resistant human HCC827 cells at 0.01 to 1 uM after 72 hrs by annexin V-FITC-propidium iodide staining-based flow cytometry method relative to control; assay type: functional, cell-based
In short: (§2)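 HCC827-GR cells treated 72 h, trypsinized, resuspended at 1 × 10^6/mL in binding buffer, stained 30 min at RT in dark with annexin V-FITC and propidium iodide; FACSCalibur flow cytometry (488 nm excitation; 530 nm FITC, 670 nm PI); mean of three wells from a representative experiment.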

HCC827 [10] = assay: Downregulation of SMO expression in gefitinib resistant human HCC827 cells at 0.1 to 0.5 uM after 72 hrs by Western blotting method; assay type: functional, cell-based
In short: (§3)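 HCC827-GR cells treated 72 h; lysates in RIPA or Tween-20 buffer, protein equalized by Bradford, Western blotting with antibodies to p-MAPK44/42 (Thr202/Tyr204), MAPK, p-AKT (Ser473), AKT, p-MET (Tyr1234/1235), MET, SMO, GLI1, α-tubulin; ECL detection; triplicate.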

HCC827 [11] = assay: Effect on total MAPK levels in gefitinib resistant human HCC827 cells at 0.1 to 0.5 uM after 72 hrs by Western blotting method; assay type: ADME, cell-based; settings: hcc827, 72 h; in short: as §3
HCC827 [12] = assay: Effect on total AKT levels in gefitinib resistant human HCC827 cells at 0.1 to 0.5 uM after 72 hrs by Western blotting method; assay type: ADME, cell-based; settings: hcc827, 72 h; in short: as §3
HCC827 [13] = assay: Antitumor activity against gefitinib resistant human HCC827 cells xenografted in balb/c athymic nu/nu mouse assessed as decrease in tumor size at 20 mg/kg/day, po; assay type: functional, organism-based
In short: (§4)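 Female balb/c nu/nu mice, 4–6 weeks old, given 10^7 HCC827 cells s.c. in 1:1 Matrigel/medium; at 150 mm3 tumors, 3-weekly escalating oral gefitinib (18.7 to 150 mg/kg/day) over 4 months until resistance (>25% regrowth from maximal reduction); then randomized to oral test agent at fixed daily dose; tumor volume (π/6 × larger × smaller²) every other day.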

HCC827 [14] = assay: Antitumor activity against gefitinib resistant human HCC827 cells xenografted in balb/c athymic nu/nu mouse assessed as decrease in tumor size at 20 mg/kg/day, po in presence of gefitinib; assay type: functional, organism-based
In short: (§5)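 HCC827 s.c. xenografts (10^7 cells in Matrigel) in female balb/c nu/nu mice made gefitinib-resistant by 3-weekly escalating oral gefitinib (18.7–150 mg/kg/day); gefitinib then continued at its last maximal dose with oral compound at fixed daily dose; tumor volume by calipers (π/6 × larger × smaller²) and body weight on alternate days.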

HCC827 [15] = assay: Antitumor activity against gefitinib resistant human HCC827 cells xenografted in balb/c athymic nu/nu mouse assessed as decrease in tumor size at 20 mg/kg/day, po in presence of gefitinib
HCC827 [16] = assay: Induction of apoptosis in gefitinib resistant human HCC827 cells at 0.1 uM after 72 hrs by annexin V-FITC-propidium iodide staining-based flow cytometry method relative to control; assay type: functional; in short: as §2
HCC827 [17] = assay: Induction of apoptosis in gefitinib resistant human HCC827 cells at 0.5 uM after 72 hrs by annexin V-FITC-propidium iodide staining-based flow cytometry method relative to control; assay type: functional; in short: as §2
[18] = Plasma concentration in balb/c athymic nu/nu mouse at 20 mg/kg, po measured after 5 hrs; assay type: ADME, organism-based
HCC827 [19] = assay: Antitumor activity against gefitinib resistant human HCC827 cells xenografted in balb/c athymic nu/nu mouse assessed as decrease in tumor size at 15 mg/kg/day, po; assay type: functional, organism-based; in short: as §4
[20] = target: Hepatocyte growth factor receptor (Homo sapiens) (UniProt P08581); assay: Inhibition of MET phosphorylation at Tyr1234/1235 in gefitinib resistant human HCC827 cells at 0.05 to 0.1 uM after 72 hrs by Western blotting method; in short: as §3
Chain of Hepatocyte growth factor receptor (Homo sapiens) (P08581 whole entry): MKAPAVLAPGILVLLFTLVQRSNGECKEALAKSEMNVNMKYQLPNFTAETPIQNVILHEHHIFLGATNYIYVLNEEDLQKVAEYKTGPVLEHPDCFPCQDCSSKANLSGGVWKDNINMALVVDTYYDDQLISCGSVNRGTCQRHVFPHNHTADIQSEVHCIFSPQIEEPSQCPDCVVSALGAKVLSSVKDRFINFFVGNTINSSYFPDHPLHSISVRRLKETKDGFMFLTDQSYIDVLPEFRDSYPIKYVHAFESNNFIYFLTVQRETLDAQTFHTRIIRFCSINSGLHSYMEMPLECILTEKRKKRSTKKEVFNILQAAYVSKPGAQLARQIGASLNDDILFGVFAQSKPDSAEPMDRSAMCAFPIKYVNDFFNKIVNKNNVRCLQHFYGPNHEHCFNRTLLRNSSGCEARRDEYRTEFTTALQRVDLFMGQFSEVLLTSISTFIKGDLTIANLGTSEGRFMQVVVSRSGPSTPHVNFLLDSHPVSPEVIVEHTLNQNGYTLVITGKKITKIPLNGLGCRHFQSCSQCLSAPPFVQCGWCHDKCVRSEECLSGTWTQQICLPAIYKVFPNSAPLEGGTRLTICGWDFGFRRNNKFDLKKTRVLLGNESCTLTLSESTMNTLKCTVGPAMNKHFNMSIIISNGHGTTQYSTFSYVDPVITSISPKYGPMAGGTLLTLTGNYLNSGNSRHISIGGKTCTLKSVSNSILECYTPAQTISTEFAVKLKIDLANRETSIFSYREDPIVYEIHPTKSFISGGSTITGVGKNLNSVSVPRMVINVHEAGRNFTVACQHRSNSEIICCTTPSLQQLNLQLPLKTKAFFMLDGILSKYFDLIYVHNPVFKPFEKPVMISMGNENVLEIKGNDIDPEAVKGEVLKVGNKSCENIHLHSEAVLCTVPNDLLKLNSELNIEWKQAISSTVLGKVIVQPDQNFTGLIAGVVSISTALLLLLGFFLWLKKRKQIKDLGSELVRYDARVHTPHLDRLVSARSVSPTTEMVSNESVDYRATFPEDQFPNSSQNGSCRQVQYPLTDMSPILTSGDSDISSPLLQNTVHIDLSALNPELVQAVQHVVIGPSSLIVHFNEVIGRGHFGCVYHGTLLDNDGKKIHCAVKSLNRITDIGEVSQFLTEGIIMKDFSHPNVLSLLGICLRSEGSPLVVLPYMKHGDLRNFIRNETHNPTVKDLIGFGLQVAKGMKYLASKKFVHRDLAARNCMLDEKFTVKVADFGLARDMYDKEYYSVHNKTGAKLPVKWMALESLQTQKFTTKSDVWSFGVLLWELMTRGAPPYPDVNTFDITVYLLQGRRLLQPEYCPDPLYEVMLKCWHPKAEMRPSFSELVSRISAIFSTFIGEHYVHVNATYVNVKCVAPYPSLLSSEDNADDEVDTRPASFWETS

HCC827 [21] = assay: Downregulation of SMO expression in gefitinib resistant human HCC827 cells at 0.05 to 0.1 uM after 72 hrs by Western blotting method; assay type: functional, cell-based; in short: as §3
HCC827 [22] = assay: Effect on total MAPK levels in gefitinib resistant human HCC827 cells at 0.05 to 0.1 uM after 72 hrs by Western blotting method; assay type: ADME, cell-based; settings: hcc827, 72 h; in short: as §3
HCC827 [23] = assay: Effect on total AKT levels in gefitinib resistant human HCC827 cells at 0.05 to 0.1 uM after 72 hrs by Western blotting method; assay type: ADME, cell-based; settings: hcc827, 72 h; in short: as §3
[24] = target: Hepatocyte growth factor receptor (Homo sapiens) (UniProt P08581); assay: Inhibition of MET in gefitinib resistant human HCC827 cells assessed as decrease in MAPK44/42 phosphorylation at Thr202/Tyr204 at 0.05 to 0.1 uM after 72 hrs by Western blotting method; in short: as §3
[25] = target: Hepatocyte growth factor receptor (Homo sapiens) (UniProt P08581); assay: Inhibition of MET in gefitinib resistant human HCC827 cells assessed as decrease in AKT phosphorylation at Ser473 at 0.05 to 0.1 uM after 72 hrs by Western blotting method; in short: as §3
Homo sapiens = species on record: Homo sapiens; assay: Inhibition of MET/SMO V404M mutant in gefitinib resistant human HCC827 cells assessed as decrease in vimentin expression at 0.05 to 0.1 uM after 72 hrs by Western blotting method
HCC827 [26] = assay: Antitumor activity against gefitinib resistant human HCC827 cells xenografted in balb/c athymic nu/nu mouse assessed as decrease in tumor size at 15 mg/kg/day, po in presence of gefitinib; assay type: functional, organism-based; in short: as §5
HCC827 [27] = assay: Antitumor activity against gefitinib resistant human HCC827 cells xenografted in balb/c athymic nu/nu mouse assessed as decrease in tumor size at 15 mg/kg/day, po in presence of gefitinib

Work on `O=C(NNC(=O)c1ccc([N+](=O)[O-])cc1)C(=O)c1c[nH]c2ccccc12` yielded a Ki (Protein smoothened [1]) of 168 nM, an inhibition [2] of 25 to 50% and an inhibition [3] of 10 to 100%. For the same compound, the inhibition [4] was “inactive” and the inhibition [5] was “Dose-dependent effect”.

For `Cc1cccc(C(=O)Nc2ccc(C(=O)NNC3C(=O)Nc4ccccc43)cc2)c1` (stereo not given), the inhibition [6] was “inactive”.

In the case of `Cc1ccc(F)c(NC(=O)Nc2ccc(-c3cccc4[nH]nc(N)c34)cc2)c1` [LINIFANIB], the Ki (Protein smoothened [1]) is reported as 87.6 nM, the inhibition [2] is reported as 25 to 50% and the inhibition [3] is reported as 10 to 100%. For the same compound, the inhibition [4] was “inactive” and the inhibition [5] was “Dose-dependent effect”.

With `CC(C)(O)CC(=O)NCCn1ccc2ncnc(Nc3ccc(Oc4cccc(C(F)(F)F)c4)c(Cl)c3)c21` the inhibition [6] was “inactive”.

Work on `CSc1cccc(Nc2ncc3cc(-c4c(Cl)cccc4Cl)c(=O)n(C)c3n2)c1` yielded a Ki (Protein smoothened [1]) of 46.2 nM, an inhibition [2] of 25 to 50% and an inhibition [3] of 10 to 100%. For the same compound, the inhibition [4] was “inactive” and the inhibition [5] was “Dose-dependent effect”.

In the case of `CCOc1ccn(-c2ccc(F)cc2)c(=O)c1C(=O)Nc1ccc(Oc2ccnc(N)c2Cl)c(F)c1`, the inhibition [6] is reported as “inactive”.

Compound `CCN1CCN(c2ccc(Nc3cc(N(C)C(=O)Nc4c(Cl)c(OC)cc(OC)c4Cl)ncn3)cc2)CC1` [INFIGRATINIB] has a Ki (Protein smoothened [1]) of 46.5 nM, an inhibition [2] of 25 to 50% and an inhibition [3] of 10 to 100%. The inhibition [4] was “inactive” and the inhibition [5] was “Dose-dependent effect”.

Work on `COc1cc2ncnc(Oc3cccc(NC(=O)Nc4cc(C(C)(C)C(F)(F)F)on4)c3)c2cc1OC` [CEP-32496] yielded a Ki (Protein smoothened [1]) of 188 nM, an inhibition [2] of 25 to 50% and an inhibition [3] of 10 to 100%. For the same compound, the inhibition [4] was “inactive” and the inhibition [5] was “Dose-dependent effect”.

With `COc1cc2c(Oc3ccc(NC(=O)C4(C(=O)Nc5ccc(F)cc5)CC4)cc3F)ccnc2cc1OCCCN1CCOCC1` [FORETINIB] the Ki (Protein smoothened [7]) was 59.7 nM, the Ki (Protein smoothened [1]) was 66.8 nM and the Activity (HCC827 [8]) was “Dose-dependent effect”. It also gave an IC50 (HCC827 [8]) of 500 nM, an inhibition [2] of 25 to 50% and an inhibition [3] of 10 to 100%. The inhibition [4] was “inactive”, the inhibition [5] was “Dose-dependent effect” and the Activity (HCC827 [9]) was “Active”. For the same compound, the Activity (HCC827 [10]) was “Active”, the Activity (HCC827 [11]) was “Non-Toxic” and the Activity (HCC827 [12]) was “Non-Toxic”. The Activity (HCC827 [13]) was “Active”, the Activity (HCC827 [14]) was “Active” and the Activity (HCC827 [15]) was “Active”.

For `Cn1cnc(-c2cc3nccc(Oc4ccc(NC(=S)NC(=O)Cc5ccccc5)cc4F)c3s2)c1`, the Ki (Protein smoothened [7]) was 41.7 nM, the Ki (Protein smoothened [1]) was 53.1 nM and the Activity (HCC827 [8]) was “Dose-dependent effect”. The IC50 (HCC827 [8]) was 80 nM, the Activity (HCC827 [16]) was 62% and the Activity (HCC827 [17]) was 84%. For the same compound, the inhibition [2] was 25 to 50%, the inhibition [3] was 10 to 100% and the inhibition [4] was “inactive”. For the same compound, the concentration at 5 h [18] was 800 nM, the Activity (HCC827 [19]) was “Active” and the inhibition [20] was “Active”. The Activity (HCC827 [21]) was “Active”, the inhibition [5] was “Dose-dependent effect” and the Activity (HCC827 [22]) was “Non-Toxic”. For the same compound, the Activity (HCC827 [23]) was “Non-Toxic”, the inhibition [24] was “Active” and the inhibition [25] was “Active”. For the same compound, the inhibition (Homo sapiens) was “Active”, the Activity (HCC827 [26]) was “Active” and the Activity (HCC827 [27]) was “Active”.

For `O=C(CCCCCC(=O)N/N=C/c1cc2c(cc1[N+](=O)[O-])OCO2)N/N=C/c1cc2c(cc1[N+](=O)[O-])OCO2`, the inhibition [6] was “inactive”.

In the case of `Cc1ccc(NC(=O)CN2C(=O)/C(=N/NC(=O)c3cc(Br)ccc3O)c3ccccc32)cc1`, the Ki (Protein smoothened [1]) is reported as 50.4 nM, the inhibition [2] is reported as 25 to 50% and the inhibition [3] is reported as 10 to 100%. For the same compound, the inhibition [4] was “inactive” and the inhibition [5] was “Dose-dependent effect”.
